# Calls of active or inactive are those of the source. No cut-off for these calls is given here.
# How the values were obtained:
# MDA-MB-436 = assay: Antiproliferative activity against human MDA-MB-436 cells assessed as cell growth inhibition incubated for 7 days by CCK-8 assay; assay type: functional, cell-based; conditions: MDA-MB-436, 168 h
# Method in brief: (§1)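 Cells were sub-cultured at least twice and seeded for 24 h before dosing. Compounds came from 10 mM DMSO stocks, given as 10 points of 3-fold serial dilution starting at 10-20 μM. Incubation was about 7 days (Capan-1 13 days) at 37 °C, 5% CO2. Read-out was CCK-8 absorbance at 450 nm, as % growth versus DMSO wells (duplicate wells). IC50 was fitted by nonlinear regression; three independent experiments.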
# CAPAN-1 = assay: Antiproliferative activity against human CAPAN-1 cells assessed as cell growth inhibition incubated for 13 days by CCK-8 assay; assay type: functional, cell-based; conditions: CAPAN-1, 312 h; method in brief: as §1
# [1] = biological target: von Hippel-Lindau disease tumor suppressor/Poly [ADP-ribose] polymerase 1 (Homo sapiens) (UniProt P09874+P40337); assay: Protac activity at VHL/PARP1 in human MDA-MB-436 cells assessed as reduction in PARP1 protein level at 1 uM incubated for 24 hrs by western blot analysis; assay type: cell-based
# SW-620 = assay: Antitumor activity against SW-620 cells xenografted in Balb/c mouse assessed as tumor growth suppression at 50 mg/kg, po administered once daily for 5 days; assay type: functional, organism-based; conditions: time 5.0 day
# Method in brief: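 Male BALB/c nude mice carried SW620 xenografts (6×10^6 cells s.c.), randomized at ~150 mm³ (6 per group). TMZ 50 mg/kg was given orally once daily on days 0-4, 45 min after the partner drug. Partners were 5 or 10 mg/kg intraperitoneally or 10 mg/kg by oral gavage, daily for 5 days. Vehicle was 5% DMSO/20% PEG400/10% Cremophor EL/65% saline. Tumor volume and body weight were recorded 2-3 times weekly.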
# [2] = Acute toxicity in Balb/c mouse xenografted with SW-620 cells assessed as mean weight loss at 50 mg/kg, po qd administered for 5 days measured on day 6 relative to control; assay type: organism-based; conditions: in vivo, 144 h, time 6 day
# [3] = biological target: T1, Protein cereblon/Poly [ADP-ribose] polymerase 1 (Homo sapiens, UniProt P09874+Q96SW2); assay: Protac activity at CRBN/PARP1 in human MDA-MB-436 cells assessed as reduction in PARP1 protein level at 0.01 to 10 uM incubated for 12 hrs by western blot analysis; assay type: cell-based; conditions: dose microM 0.01-10, time 12.0 hrs
# Method in brief: (§2)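 MDA-MB-436 or SW620 cells dosed at 1, 10, 100, 1000 nM and 10 µM for 12 h; PARP1 assessed by western blot of RIPA lysates (20-30 µg protein), β-tubulin as loading control.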
# [4] = biological target: T1, Protein cereblon/Poly [ADP-ribose] polymerase 1; assay: Protac activity at CRBN/PARP1 in human SW620 cells assessed as reduction in PARP1 protein level at 0.01 to 10 uM incubated for 12 hrs by western blot analysis; assay type: cell-based; conditions: SW-620, dose microM 0.01-10, time 12.0 hrs; method in brief: as §2
# [5] = biological target: T1, Protein cereblon/Poly [ADP-ribose] polymerase 1; assay: Protac activity at CRBN/PARP1 in human MDA-MB-436 cells assessed as induction of PARP1 degradation at 10 nM incubated for 24 hrs by Western blot analysis relative to control; assay type: cell-based
# Method in brief: (§3)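 MDA-MB-436 cells (RPMI-1640, 10% FBS) seeded 24 h, then exposed to compound at 1, 10, 100 and 1000 nM for 24 h. Lysates in RIPA with protease inhibitors, 20-30 µg protein by SDS-PAGE, PARP1 immunoblot with β-tubulin loading control; PARP1/β-tubulin ratio normalized to DMSO control set at 100.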
# [6] = biological target: T1, Protein cereblon/Poly [ADP-ribose] polymerase 1; assay: Protac activity at CRBN/PARP1 in human MDA-MB-436 cells assessed as induction of PARP1 degradation at 100 nM incubated for 24 hrs by Western blot analysis relative to control; assay type: cell-based; method in brief: as §3
# [7] = biological target: T1, Protein cereblon/Poly [ADP-ribose] polymerase 1; assay: Protac activity at CRBN/PARP1 in human MDA-MB-436 cells assessed as induction of PARP1 degradation at 1 uM incubated for 24 hrs by Western blot analysis relative to control; assay type: cell-based; method in brief: as §3
# [8] = biological target: T1, Protein cereblon/Poly [ADP-ribose] polymerase 1; assay: Protac activity at CRBN/PARP1 in human MDA-MB-436 cells assessed as induction of PARP1 degradation at 1 to 1000 nM incubated for 24 hrs by Western blot analysis; assay type: cell-based; conditions: dose nM 1-1000, time 24.0 hrs
# Method in brief: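 PARP1 immunoblot of MDA-MB-436 lysates after 24 h exposure at 1, 10, 100 and 1000 nM; RIPA lysis, 20-30 µg protein per lane, β-tubulin as loading control, band density normalized to DMSO control.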
# [9] = biological target: T1, Protein cereblon/Poly [ADP-ribose] polymerase 1; assay: Protac activity at CRBN/PARP1 in human Capan1 cells assessed as induction of PARP1 degradation at 1 to 1000 nM incubated for 24 hrs by Western blot analysis; assay type: cell-based; conditions: CAPAN-1, dose nM 1-1000, time 24.0 hrs
# Method in brief: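 Capan-1 cells were treated 24 h (1-1000 nM, or a wider dose range for DC50). Lysis was in RIPA buffer with protease inhibitors, and 20-30 μg protein was blotted. PARP1 was normalized to β-tubulin and to DMSO control, quantified by densitometry. DC50 came from two independent experiments.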
# [10] = biological target: Poly [ADP-ribose] polymerase 1 (Homo sapiens, UniProt P09874); assay: Inhibition of recombinant human C-terminal His-tagged PARP1 expressed in Sf9 insect cells preincubated for 20 mins in presence of activated DNA followed by […] addition and further incubated for 2 hrs by chemiluminescence assay
# Poly [ADP-ribose] polymerase 1, sequence (P09874 whole entry): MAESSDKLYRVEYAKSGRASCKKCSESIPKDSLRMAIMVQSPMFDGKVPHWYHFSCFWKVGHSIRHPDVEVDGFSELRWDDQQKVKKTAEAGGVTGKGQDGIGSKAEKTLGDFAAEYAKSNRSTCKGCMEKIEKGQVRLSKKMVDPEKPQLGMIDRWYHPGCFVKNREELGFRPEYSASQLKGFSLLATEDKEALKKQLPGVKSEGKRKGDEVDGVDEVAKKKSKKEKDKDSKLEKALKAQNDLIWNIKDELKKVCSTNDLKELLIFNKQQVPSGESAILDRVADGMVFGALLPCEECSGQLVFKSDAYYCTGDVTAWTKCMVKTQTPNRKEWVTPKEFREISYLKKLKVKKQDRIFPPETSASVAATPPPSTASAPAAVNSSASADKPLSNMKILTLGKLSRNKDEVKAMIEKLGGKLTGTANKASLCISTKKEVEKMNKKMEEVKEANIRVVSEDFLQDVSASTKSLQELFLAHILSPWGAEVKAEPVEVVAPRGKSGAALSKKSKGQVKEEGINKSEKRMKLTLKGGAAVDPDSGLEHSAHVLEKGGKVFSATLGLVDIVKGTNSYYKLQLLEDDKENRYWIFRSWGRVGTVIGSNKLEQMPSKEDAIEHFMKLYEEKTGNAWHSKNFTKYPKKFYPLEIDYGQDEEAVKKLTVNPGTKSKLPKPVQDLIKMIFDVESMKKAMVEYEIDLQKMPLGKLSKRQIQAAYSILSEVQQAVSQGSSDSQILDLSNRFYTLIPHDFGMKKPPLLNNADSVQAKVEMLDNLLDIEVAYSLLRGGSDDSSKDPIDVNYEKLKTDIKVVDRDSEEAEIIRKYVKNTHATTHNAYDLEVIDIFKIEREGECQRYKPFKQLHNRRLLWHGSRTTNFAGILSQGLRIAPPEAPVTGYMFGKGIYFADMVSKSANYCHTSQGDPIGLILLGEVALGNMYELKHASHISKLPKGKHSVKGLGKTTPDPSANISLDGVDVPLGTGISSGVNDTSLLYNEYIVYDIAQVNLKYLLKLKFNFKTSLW
# von Hippel-Lindau disease tumor suppressor/Poly [ADP-ribose] polymerase 1 (Homo sapiens), sequence (P09874 whole entry, looked up): as the sequence (P09874 whole entry) above
# von Hippel-Lindau disease tumor suppressor/Poly [ADP-ribose] polymerase 1 (Homo sapiens), sequence (P40337 whole entry, looked up): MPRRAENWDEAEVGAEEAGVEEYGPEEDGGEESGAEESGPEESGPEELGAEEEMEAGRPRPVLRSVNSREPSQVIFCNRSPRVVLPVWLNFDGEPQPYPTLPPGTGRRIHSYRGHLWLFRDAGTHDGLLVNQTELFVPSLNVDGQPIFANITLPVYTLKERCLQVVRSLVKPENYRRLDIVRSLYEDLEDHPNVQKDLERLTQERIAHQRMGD
# T1 sequence (P09874 2-1014 limits assumed): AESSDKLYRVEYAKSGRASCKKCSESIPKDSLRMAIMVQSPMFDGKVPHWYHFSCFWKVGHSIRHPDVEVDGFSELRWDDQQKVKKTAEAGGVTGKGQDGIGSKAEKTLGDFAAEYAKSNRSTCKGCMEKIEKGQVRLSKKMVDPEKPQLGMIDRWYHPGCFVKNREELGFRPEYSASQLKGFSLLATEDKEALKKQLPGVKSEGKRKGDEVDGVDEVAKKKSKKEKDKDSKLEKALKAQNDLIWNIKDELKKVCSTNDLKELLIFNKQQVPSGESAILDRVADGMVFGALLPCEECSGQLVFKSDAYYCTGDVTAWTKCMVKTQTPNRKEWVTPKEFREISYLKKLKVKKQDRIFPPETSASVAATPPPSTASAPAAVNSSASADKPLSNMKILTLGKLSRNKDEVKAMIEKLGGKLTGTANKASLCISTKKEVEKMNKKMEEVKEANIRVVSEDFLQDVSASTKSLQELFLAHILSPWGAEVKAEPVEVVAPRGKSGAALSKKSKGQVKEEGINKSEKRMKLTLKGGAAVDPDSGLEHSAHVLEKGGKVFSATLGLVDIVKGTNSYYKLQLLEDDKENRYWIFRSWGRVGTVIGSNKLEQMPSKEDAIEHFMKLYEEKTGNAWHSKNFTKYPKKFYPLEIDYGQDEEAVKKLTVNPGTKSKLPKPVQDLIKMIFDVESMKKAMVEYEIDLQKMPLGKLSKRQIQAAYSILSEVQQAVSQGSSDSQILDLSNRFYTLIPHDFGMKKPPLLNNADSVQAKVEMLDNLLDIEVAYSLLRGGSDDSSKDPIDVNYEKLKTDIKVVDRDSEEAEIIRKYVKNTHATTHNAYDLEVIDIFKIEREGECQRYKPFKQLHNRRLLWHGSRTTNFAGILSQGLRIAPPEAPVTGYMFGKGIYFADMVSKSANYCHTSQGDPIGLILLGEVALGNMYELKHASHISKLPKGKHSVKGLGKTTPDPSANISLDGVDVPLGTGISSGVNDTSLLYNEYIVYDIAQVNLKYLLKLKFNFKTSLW
# T1 sequence (Q96SW2 whole entry partner): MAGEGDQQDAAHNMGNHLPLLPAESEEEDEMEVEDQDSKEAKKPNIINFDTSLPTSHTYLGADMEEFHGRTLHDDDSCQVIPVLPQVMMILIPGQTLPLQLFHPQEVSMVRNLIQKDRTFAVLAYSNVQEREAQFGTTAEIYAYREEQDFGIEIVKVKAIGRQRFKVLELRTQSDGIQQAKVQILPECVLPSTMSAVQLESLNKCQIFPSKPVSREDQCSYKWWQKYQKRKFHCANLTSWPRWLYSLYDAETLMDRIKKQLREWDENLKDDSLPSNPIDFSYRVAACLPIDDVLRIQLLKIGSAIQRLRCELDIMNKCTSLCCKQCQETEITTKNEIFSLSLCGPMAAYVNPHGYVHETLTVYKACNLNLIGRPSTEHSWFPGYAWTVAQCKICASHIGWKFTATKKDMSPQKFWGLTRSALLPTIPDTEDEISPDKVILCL
Compound,IC50 (MDA-MB-436) [nM],IC50 (CAPAN-1) [nM],other results
O=C(COc1cccc2c1C(=O)N(C1CCC(=O)NC1=O)C2=O)NCCCCCC(=O)N1CCN(C(=O)c2cc(Cc3n[nH]c(=O)c4ccccc34)ccc2F)CC1 (stereo unspecified),9400,> 10000,
O=C(CCCCCCCCCCC(=O)N1CCN(C(=O)c2cc(Cc3n[nH]c(=O)c4ccccc34)ccc2F)CC1)NCCOCCNc1cccc2c1C(=O)N(C1CCC(=O)NC1=O)C2=O (stereo unspecified),47,120,
O=C(CCCCCCCCC(=O)N1CCN(C(=O)c2cc(Cc3n[nH]c(=O)c4ccccc34)ccc2F)CC1)NCCNc1cccc2c1C(=O)N(C1CCC(=O)NC1=O)C2=O (stereo unspecified),123,495,
O=C(CCCCCNC(=O)CNc1cccc2c1C(=O)N(C1CCC(=O)NC1=O)C2=O)NCCCCCC(=O)N1CCN(C(=O)c2cc(Cc3n[nH]c(=O)c4ccccc34)ccc2F)CC1 (stereo unspecified),1700,2200,
O=C(CCCCCCCCCCCC(=O)N1CCN(C(=O)c2cc(Cc3n[nH]c(=O)c4ccccc34)ccc2F)CC1)NCCNc1cccc2c1C(=O)N(C1CCC(=O)NC1=O)C2=O (stereo unspecified),21,87,
O=C(COc1cccc2c1C(=O)N(C1CCC(=O)NC1=O)C2=O)NCCCC(=O)N1CCN(C(=O)c2cc(Cc3n[nH]c(=O)c4ccccc34)ccc2F)CC1 (stereo unspecified),> 10000,> 10000,
Cc1ncsc1-c1ccc(CNC(=O)[C@@H]2C[C@@H](O)CN2C(=O)[C@@H](NC(=O)CCCCCNC(=O)CCCCCCCCCCC(=O)N2CCN(C(=O)c3cc(Cc4n[nH]c(=O)c5ccccc45)ccc3F)CC2)C(C)(C)C)cc1,120,170,Activity [1]: inactive
Cn1nnc2c(C(N)=O)ncn2c1=O [TEMOZOLOMIDE],,,Activity (SW-620): Active; Activity [2]: 9%
O=C(CCCCCNC(=O)COc1cccc2c1C(=O)N(C1CCC(=O)NC1=O)C2=O)NCCCCCC(=O)N1CCN(C(=O)c2cc(Cc3n[nH]c(=O)c4ccccc34)ccc2F)CC1 (stereo unspecified),950,1500,
O=C(CCCNC(=O)CNc1cccc2c1C(=O)N(C1CCC(=O)NC1=O)C2=O)NCCCCCC(=O)N1CCN(C(=O)c2cc(Cc3n[nH]c(=O)c4ccccc34)ccc2F)CC1 (stereo unspecified),2200,7100,
O=C(CCCCCNC(=O)COc1cccc2c1C(=O)N(C1CCC(=O)NC1=O)C2=O)NCCCC(=O)N1CCN(C(=O)c2cc(Cc3n[nH]c(=O)c4ccccc34)ccc2F)CC1 (stereo unspecified),1900,8700,
O=C(CCCCCCCCCCC(=O)N1CCN(C(=O)c2cc(Cc3n[nH]c(=O)c4ccccc34)ccc2F)CC1)NCCNc1ccc2c(c1)C(=O)N(C1CCC(=O)NC1=O)C2=O (stereo unspecified),35,159,
Cc1ncsc1-c1ccc(CNC(=O)[C@@H]2C[C@@H](O)CN2C(=O)[C@@H](NC(=O)CNC(=O)CCCCCCCCCCC(=O)N2CCN(C(=O)c3cc(Cc4n[nH]c(=O)c5ccccc45)ccc3F)CC2)C(C)(C)C)cc1,1200,1600,Activity [1]: inactive
O=C(CCCCCCC(=O)N1CCN(C(=O)c2cc(Cc3n[nH]c(=O)c4ccccc34)ccc2F)CC1)NCCNc1cccc2c1C(=O)N(C1CCC(=O)NC1=O)C2=O (stereo unspecified),830,4100,
O=C(CCCCCCCCCCC(=O)N1CCN(C(=O)c2cc(Cc3n[nH]c(=O)c4ccccc34)ccc2F)CC1)NCCNc1cccc2c1CN(C1CCC(=O)NC1=O)C2=O (stereo unspecified),92,194,
Cc1ncsc1-c1ccc(CNC(=O)[C@@H]2C[C@@H](O)CN2C(=O)[C@@H](NC(=O)CCCCCCCCCCC(=O)N2CCN(C(=O)c3cc(Cc4n[nH]c(=O)c5ccccc45)ccc3F)CC2)C(C)(C)C)cc1,54,87,Activity [1]: inactive
O=C(CCCNC(=O)COc1cccc2c1C(=O)N(C1CCC(=O)NC1=O)C2=O)NCCCC(=O)N1CCN(C(=O)c2cc(Cc3n[nH]c(=O)c4ccccc34)ccc2F)CC1 (stereo unspecified),5300,> 10000,
O=C(CCCCCCCCCC(=O)N1CCN(C(=O)c2cc(Cc3n[nH]c(=O)c4ccccc34)ccc2F)CC1)NCCNc1cccc2c1C(=O)N(C1CCC(=O)NC1=O)C2=O (stereo unspecified),29,264,
O=C(CCCCCCCCCCC(=O)N1CCN(C(=O)c2cc(Cc3n[nH]c(=O)c4ccccc34)ccc2F)CC1)NCCCCCCNc1cccc2c1C(=O)N(C1CCC(=O)NC1=O)C2=O (stereo unspecified),42,110,
Cc1ncsc1-c1ccc(CNC(=O)[C@@H]2C[C@@H](O)CN2C(=O)[C@@H](NC(=O)CCCNC(=O)CCCCCCCCCCC(=O)N2CCN(C(=O)c3cc(Cc4n[nH]c(=O)c5ccccc45)ccc3F)CC2)C(C)(C)C)cc1,680,870,Activity [1]: inactive
O=C(CCCCCCCCCCC(=O)N1CCN(C(=O)c2cc(Cc3n[nH]c(=O)c4ccccc34)ccc2F)CC1)NCCOCCOCCNc1cccc2c1C(=O)N(C1CCC(=O)NC1=O)C2=O (stereo unspecified),64,134,
CN(CCOCCOCCOCCOCCOCCOCCNc1cccc2c1C(=O)N(C1CCC(=O)NC1=O)C2=O)Cc1ccc(-c2[nH]c3cc(F)cc4c3c2CCNC4=O)cc1 (stereo unspecified),710,950,Activity [3]: Active; Activity [4]: Active
O=C(CCCCCCCCCCC(=O)N1CCN(C(=O)c2cc(Cc3n[nH]c(=O)c4ccccc34)ccc2F)CC1)NCCCCNc1cccc2c1C(=O)N(C1CCC(=O)NC1=O)C2=O (stereo unspecified),39,131,Activity [5]: 70%; Activity [6]: 90.5%; Activity [7]: 45%
O=C(CCCCCCCCCCC(=O)N1CCN(C(=O)c2cc(Cc3n[nH]c(=O)c4ccccc34)ccc2F)CC1)NCCCOCCOCCOCCCNc1cccc2c1C(=O)N(C1CCC(=O)NC1=O)C2=O (stereo unspecified),65,154,
O=C(CCCCC(=O)N1CCN(C(=O)c2cc(Cc3n[nH]c(=O)c4ccccc34)ccc2F)CC1)NCCNc1cccc2c1C(=O)N(C1CCC(=O)NC1=O)C2=O (stereo unspecified),> 10000,> 10000,
CN1C(=O)CCC(N2C(=O)c3cccc(NCCNC(=O)CCCCCCCCCCC(=O)N4CCN(C(=O)c5cc(Cc6n[nH]c(=O)c7ccccc67)ccc5F)CC4)c3C2=O)C1=O (stereo unspecified),,,Activity [8]: inactive; Activity [9]: inactive; IC50 [10]: 2.64 nM
O=C(CCCCCCCCCCCCC(=O)N1CCN(C(=O)c2cc(Cc3n[nH]c(=O)c4ccccc34)ccc2F)CC1)NCCNc1cccc2c1C(=O)N(C1CCC(=O)NC1=O)C2=O (stereo unspecified),25,118,
O=C(CCCNC(=O)COc1cccc2c1C(=O)N(C1CCC(=O)NC1=O)C2=O)NCCCCCC(=O)N1CCN(C(=O)c2cc(Cc3n[nH]c(=O)c4ccccc34)ccc2F)CC1 (stereo unspecified),1200,3100,
